# This is a sample that favours compounds with a hit; in the whole collection about 3.5% have one here.
# MrgX1 antag = human MrgX1 receptor antagonism, primary screen. 310,000 tested, 1.3% active. Q96LB2. MRGX1-HEK293 calcium flux, Fluo-4, BAM8-22 antagonism; hits give low values. B-score at 10 µM;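 active means calcium-response B-score plate-corrected more than 3 library SD below zero, starting fluorescence within 5 deviations, no agonist response on first addition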;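 further: peak minus trough fluorescence over baseline after final BAM8-22 challenge near maximal dose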
# Target sequence (Q96LB2 whole entry, looked up): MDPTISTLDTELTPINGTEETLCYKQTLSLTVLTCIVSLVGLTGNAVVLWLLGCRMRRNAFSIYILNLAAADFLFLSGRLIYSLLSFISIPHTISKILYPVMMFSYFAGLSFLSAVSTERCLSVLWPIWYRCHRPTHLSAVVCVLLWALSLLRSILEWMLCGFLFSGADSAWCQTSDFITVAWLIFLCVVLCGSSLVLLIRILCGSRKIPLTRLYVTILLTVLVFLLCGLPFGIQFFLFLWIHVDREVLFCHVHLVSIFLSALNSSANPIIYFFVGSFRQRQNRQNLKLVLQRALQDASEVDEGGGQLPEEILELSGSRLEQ
# MrgX1 allo act = human MrgX1 positive allosteric modulation, primary screen | Q96LB2 | 310,000 tested, 0.63% active | B-score at 10 µM | MrgX1-HEK293, Fluo-4 calcium flux, FDSS; hits give high values | AID 588675;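 active means plate-corrected calcium response at least 3 library SD above typical, normal starting fluorescence, not activating the receptor alone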;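 further: compound read alongside a low EC10 to EC30 dose of BAM8-22 agonist; peak minus trough fluorescence over baseline measured at the second addition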
# RGS4 block = inhibitors of human RGS4 | HEK293 M3R/RGS4 inducible, Fluo-4 calcium flux; hits give high values; triggered by carbachol at its EC20 | B-score at 10 µM | 310,000 tested, 0.45% active;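 active means B-score, a plate-corrected calcium signal, over three deviations above library mean, with baseline fluorescence within five deviations of library mean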;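 further: RGS4 expression induced by doxycycline in cells with stable M3 receptor; B-score is computed from the integrated fluorescence ratio over baseline after carbachol; higher B-score means a larger calcium signal and so more RGS4 inhibition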
# Target sequence (P49798 whole entry, looked up): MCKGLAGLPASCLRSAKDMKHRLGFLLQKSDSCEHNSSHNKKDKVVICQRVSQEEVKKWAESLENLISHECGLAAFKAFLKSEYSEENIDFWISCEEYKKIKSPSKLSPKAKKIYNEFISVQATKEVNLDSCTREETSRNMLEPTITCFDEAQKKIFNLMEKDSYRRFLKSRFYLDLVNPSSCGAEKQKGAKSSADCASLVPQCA
# MrgX1 ag = activates human MrgX1 receptor signaling | B-score at 10 µM | MrgX1-HEK293 cells, Fluo-4 calcium fluorescence, agonist mode; hits give high values | 310,000 tested, 0.44% active;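 active means calcium response B-score plate-corrected fluorescence ratio at least 3 library SD, with starting fluorescence B-score inside 5 SD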
#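 Test system: HEK293 cells stably expressing human MrgX1 receptor; Input: fifteen thousand cells per well; Dosing: compound delivered in addition one of three; Schedule: overnight seeding, then 1 h dark dye loading; Technique: Fluo-4 NW calcium fluorescence; Measure: B-scored fluorescence response ratio; Controls: positive and negative controls per plate.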
# RGS4 act = RGS4 potentiation or activation; 310,000 tested, 0.92% active; B-score at 10 µM; HEK293 M3R/inducible RGS4, carbachol calcium flux Fluo4; hits give low values; AID 463111;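 active means B-score of the integrated calcium signal more than 4 SD below the library mean, with starting fluorescence not abnormally high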;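 further: negative B-score means reduced calcium response which marks RGS4 activation or potentiation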
#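 Material: M3R-expressing HEK293 line, RGS4 induced by doxycycline | Schedule: Overnight RGS4 induction, 30 min dye load 37 °C, 20 min compound RT | Measured by: Fluo4 fluorescence kinetic imaging of calcium | Read-out: Integrated calcium ratio converted to B score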
# MrgX1 PAM conf = confirmation of human MrgX1 receptor positive allosteric modulators; shares compounds with MrgX1 allo act; MrgX1-HEK293, Fluo-4 calcium fluorescence, FDSS; activation (ratio percentage), % at 10 µM; 1,200 tested, 13% active;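 active means ratio at least 3 SD above the weak peptide control, stable starting fluorescence, no direct agonism earlier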;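 further: compound followed by low BAM8-22 agonist challenge near EC20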
# HEK293 Ca flux = MrgX1 antagonist counter-screen hit in parental HEK293 cells | shares compounds with MrgX1 antag | Fluo-4 calcium fluorescence, FDSS | fluorescence ratio F(max-min)/F0 at 10 µM | 4,000 tested, 2% active;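 active means duplicate-averaged calcium fluorescence ratio at least three times the standard deviation of buffer wells, a nonspecific response in parental cells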
# HEK293 Ca counter = activity in parental HEK293 cells without MrgX1; AID 624114; 4,000 tested, 0.4% active; parental HEK293 calcium flux, Fluo-4 fluorescence ratio; hits give high values; fluorescence ratio F(max-min)/F0 at 10 µM; shares compounds with MrgX1 antag;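 active means calcium fluorescence ratio, averaged over duplicates, at least 3 SD of the buffer-well ratio, meaning a nonspecific response in receptor-free cells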;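 further: untransfected parental HEK293 lacking MrgX1 used as counterscreen for MrgX1 allosteric activators; fluorescence change taken during the second addition on a kinetic imager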
# HEK293 Ca cntr2 = activity in parental HEK293 cells lacking MrgX1 receptor; AID 624115; fluorescence ratio F(max-min)/F0 at 10 µM; shares compounds with MrgX1 antag; Fluo-4 calcium fluorescence (FDSS); hits give high values; 4,000 tested, 8.7% active;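 active means calcium fluorescence ratio at least three times the spread of buffer wells, meaning a non-specific response in parental cells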
# Starred values were filed as active, the others as inactive; i = inactive; · = no result shown.
SMILES,MrgX1 antag,MrgX1 allo act,RGS4 block,MrgX1 ag,RGS4 act,MrgX1 PAM conf,HEK293 Ca flux,HEK293 Ca counter,HEK293 Ca cntr2
COc1ccc(OCC(=O)N2CCN(S(=O)(=O)c3ccc(Cl)cc3)CC2)cc1,i,14*,i,i,i,i,i,i,i
CC(C)(C)C(=O)c1cnc(Nc2ccccc2Cl)s1,i,7.1*,i,i,i,i,i,i,i
COc1ccc(-c2cn[nH]c2-c2ccc(OC)cc2O)cc1,i,16*,i,i,i,12%*,i,i,i
CN(C)CCN(Cc1ccccc1)S(=O)(=O)c1ccc(-c2ccc(=O)[nH]n2)s1,i,6.6*,i,i,i,i,i,i,i
c1cc2c3c(cccc3c1)C(N1CCOCC1)=N2,i,i,i,i,i,·,·,·,·
CCOCCCNC(=O)CN1N=C(c2ccc(C)cc2)CCC1=O,i,i,i,i,i,·,·,·,·
Cc1ccc(N=C(NO)c2nonc2N)c(C)c1,i,i,i,i,i,·,·,·,·
COc1ccc(S(=O)(=O)n2nc(OC(C)=O)cc2N(C(C)=O)C(C)=O)cc1,i,13*,i,i,i,i,i,i,i
COc1ccc(S(=O)(=O)N2CCCC2CNC(=O)C(=O)NC2CCCCCC2)cc1 (stereo not given),i,i,i,i,i,·,·,·,·
CC(C)N1CCc2c(sc(NC(=O)c3nc4ccccc4s3)c2C(N)=O)C1,i,i,i,i,i,·,·,·,·
C=CCc1ccccc1Oc1cc(F)nc(N)n1,i,15*,i,i,i,9.9%*,i,i,i
O=C1CCc2cc(S(=O)(=O)Nc3ccc(F)cc3)cc3c2N1CC3,i,i,i,i,i,·,·,·,·
CC(=O)N(c1ccccc1C)S(=O)(=O)c1ccc(Cl)cc1,i,8.7*,i,i,i,i,i,i,i
CC(C)(C)c1ccc(CNC(=O)C2CCCN2C(=O)Nc2ccccc2)cc1 (stereo not given),i,i,i,i,i,·,·,·,·
C#CC(CC)(CC)NC(=S)Nc1cccc(C(C)=O)c1,i,8.3*,i,i,i,i,i,i,i
CCC(c1nnnn1Cc1cccs1)N1CCN(C(=O)c2ccco2)CC1 (stereo not given),i,7.1*,i,i,i,i,i,i,i
O=C(N1CCCCC1)N1CCN(C(c2ccccc2)c2ccccc2)CC1,i,6.9*,i,i,i,i,i,i,i
CCOc1ncccc1C(=O)NCc1ccc(C)cc1,i,7.2*,i,i,i,i,i,i,i
CC1=NN(Cc2ccccc2)C(=O)C1,i,i,i,i,i,·,·,·,·
CN(C)CCNC(=O)Cn1ccc2cc(S(=O)(=O)N3CCCCC3)ccc21,i,i,i,i,i,·,·,·,·
C=CCSc1nc2ccccc2c(=O)n1C1CCOC(C)(C)C1 (stereo not given),i,11*,i,i,i,i,i,i,i
c1ccc(OCCN2CCN(Cc3nc(-c4ccc5c(c4)OCO5)no3)CC2)cc1,i,i,i,i,i,·,·,·,·
CC(C)Nc1nc(NC(C)(C)C)nc(Oc2ccc(=O)n(C)n2)n1,i,28*,i,i,i,i,i,i,i
c1ccc2cc(OCCOCCOc3ccc4ccccc4c3)ccc2c1,i,13*,i,i,i,i,i,i,i
CCN(c1ccccc1)S(=O)(=O)c1ccc(OC)c(NC(=O)COc2ccc(C(C)=O)cc2)c1,i,i,i,i,i,·,·,·,·
SMILES,MrgX1 antag,MrgX1 allo act,RGS4 block,MrgX1 ag,RGS4 act,MrgX1 PAM conf,HEK293 Ca flux,HEK293 Ca counter,HEK293 Ca cntr2
O=C(NCc1ccccc1F)C1CCCN(c2cnccn2)C1 (stereo not given),i,i,i,i,i,·,·,·,·
COc1ccc(-c2nnc(NC(=O)c3ccc(S(=O)(=O)N4COCC4(C)C)cc3)o2)cc1,i,7*,i,i,i,i,i,i,i
O=C(CSc1nnc(CNC(=O)c2ccccc2F)o1)NC1CCCCC1,i,6.5*,i,i,i,i,i,i,i
COc1ccc(C2C(C#N)=C(N)OC(C(C)(C)C)=C2C#N)cc1OC (stereo not given),i,i,i,i,i,·,·,·,·
CCCNC(=O)/C(=C/c1cn(S(=O)(=O)N(C)C)c2ccccc12)NC(=O)c1ccc(OC)cc1,i,36*,i,i,i,15%*,i,i,i
Cn1cccc1/C=C(/C#N)C(N)=S,i,i,i,i,i,·,·,·,·
CCc1ccc(OC(=O)c2cccnc2)cc1,i,i,i,i,i,·,·,·,·
COc1ccccc1CCNC(=O)CSc1ccc(-c2cccs2)nn1,i,7.9*,i,i,i,i,i,i,i
CCCOc1ccc(-c2nn(-c3ccccc3)cc2/C=C2\SC(=S)N(C3CCS(=O)(=O)C3)C2=O)cc1 (stereo not given),i,i,i,i,i,·,·,·,·
Cc1ccc(Nc2cc(-n3cccn3)ncn2)c(C)c1,i,14*,i,i,i,i,i,i,i
COc1ccc(C(=O)C2CCN(CC(=O)Nc3ccc(OC)cc3OC)CC2)cc1,i,7.5*,i,i,i,i,i,i,i
Cc1noc(C)c1CSCC(=O)NCCN1C(=O)S/C(=C\c2ccccc2F)C1=O,i,i,i,i,i,·,·,·,·
CCOC(=O)c1sc(N/N=C/c2ccccc2)nc1C,i,i,i,i,i,·,·,·,·
CC1=CSC2=NC(=O)/C(=C/c3cccc(OC(=O)c4ccco4)c3)C(=N)N12,i,29*,i,i,i,12%*,i,i,i

# Screening results deposited in PubChem BioAssay by Johns Hopkins Ion Channel Center.
